From ChEMBL document CHEMBL1629431, “Synthesis and antitumor activity of some 2, 3-disubstituted quinazolin-4(3H)-ones and 4, 6- disubstituted- 1, 2, 3, 4-tetrahydroquinazolin-2H-ones” (2010)

How the values were obtained:
Assay type in all cases: functional
A549 = assay: Growth inhibition of human A549 cells at 10 uM after 48 hrs by coulter counter method; settings: A549, 48 h, read-out: GI
Procedure, shortened: (§1)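 Single high-dose NCI 60-cell-line panel screen across nine tumor subpanels. Test solutions (0.2 mL) were added in duplicate to wells holding 1.8 mL of culture at 6 × 10⁴ cells/mL. Controls got PBS and DMSO at identical dilutions. Incubation was 48 h at 37 °C in humidified 5% CO₂. Cells were diluted 10-fold in saline, Coulter-counted and dilution-corrected. Results were expressed as percent growth inhibition versus control.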

MDA-MB-231 = assay: Growth inhibition of human MDA-MB-231 cells at 10 uM after 48 hrs by coulter counter method; settings: MDA-MB-231, 48 h, read-out: GI; procedure, shortened: as §1
MOLT-4 = assay: Growth inhibition of human MOLT4 cells at 10 uM after 48 hrs by coulter counter method; settings: MOLT-4, 48 h, read-out: GI; procedure, shortened: as §1
CAKI-1 = assay: Growth inhibition of human Caki1 cells at 10 uM after 48 hrs by coulter counter method; settings: CAKI-1, 48 h, read-out: GI; procedure, shortened: as §1
UO-31 = assay: Growth inhibition of human UO31 cells at 10 uM after 48 hrs by coulter counter method; settings: UO-31, 48 h, read-out: GI; procedure, shortened: as §1
HT-29 = assay: Growth inhibition of human HT-29 cells at 10 uM after 48 hrs by coulter counter method; settings: HT-29, 48 h, read-out: GI; procedure, shortened: as §1
SN12C = assay: Growth inhibition of human SN12C cells at 10 uM after 48 hrs by coulter counter method; settings: read-out: GI; procedure, shortened: as §1
OVCAR-4 = assay: Growth inhibition of human OVCAR4 cells at 10 uM after 48 hrs by coulter counter method; settings: OVCAR-4, 48 h, read-out: GI; procedure, shortened: as §1
SK-MEL-2 = assay: Growth inhibition of human SK-MEL-2 cells at 10 uM after 48 hrs by coulter counter method; settings: SK-MEL-2, 48 h, read-out: GI; procedure, shortened: as §1
M14 = assay: Growth inhibition of human M14 cells at 10 uM after 48 hrs by coulter counter method; settings: M14, 48 h, read-out: GI; procedure, shortened: as §1
T47D = assay: Growth inhibition of human T47D cells at 10 uM after 48 hrs by coulter counter method; settings: read-out: GI; procedure, shortened: as §1
KM12 = assay: Growth inhibition of human KM12 cells at 10 uM after 48 hrs by coulter counter method; settings: KM12, 48 h, read-out: GI; procedure, shortened: as §1
BT-549 = assay: Growth inhibition of human BT549 cells at 10 uM after 48 hrs by coulter counter method; settings: BT-549, 48 h, read-out: GI; procedure, shortened: as §1
OVCAR-8 = assay: Growth inhibition of human OVCAR8 cells at 10 uM after 48 hrs by coulter counter method; settings: OVCAR-8, 48 h, read-out: GI; procedure, shortened: as §1
CCRF-CEM = assay: Growth inhibition of human CCRF-CEM cells at 10 uM after 48 hrs by coulter counter method; settings: read-out: GI; procedure, shortened: as §1
PC-3 = assay: Growth inhibition of human PC3 cells at 10 uM after 48 hrs by coulter counter method; settings: PC-3, 48 h, read-out: GI; procedure, shortened: as §1
NCI-H23 = assay: Growth inhibition of human NCI-H23 cells at 10 uM after 48 hrs by coulter counter method; settings: NCI-H23, 48 h, read-out: GI; procedure, shortened: as §1
UACC-62 = assay: Growth inhibition of human UACC62 cells at 10 uM after 48 hrs by coulter counter method; settings: UACC-62, 48 h, read-out: GI; procedure, shortened: as §1
SNB-75 = assay: Growth inhibition of human SNB75 cells at 10 uM after 48 hrs by coulter counter method; settings: SNB-75, 48 h, read-out: GI; procedure, shortened: as §1
NCI-H522 = assay: Growth inhibition of human NCI-H522 cells at 10 uM after 48 hrs by coulter counter method; settings: NCI-H522, 48 h, read-out: GI; procedure, shortened: as §1
786-0 = assay: Growth inhibition of human 786-0 cells at 10 uM after 48 hrs by coulter counter method; settings: 786-0, 48 h, read-out: GI; procedure, shortened: as §1
U-251 = assay: Growth inhibition of human U251 cells at 10 uM after 48 hrs by coulter counter method; settings: U-251, 48 h, read-out: GI; procedure, shortened: as §1
HOP-92 = assay: Growth inhibition of human HOP92 cells at 10 uM after 48 hrs by coulter counter method; settings: HOP-92, 48 h, read-out: GI; procedure, shortened: as §1
SF-539 = assay: Growth inhibition of human SF539 cells at 10 uM after 48 hrs by coulter counter method; settings: SF-539, 48 h, read-out: GI; procedure, shortened: as §1
SK-MEL-28 = assay: Growth inhibition of human SK-MEL-28 cells at 10 uM after 48 hrs by coulter counter method; settings: SK-MEL-28, 48 h, read-out: GI; procedure, shortened: as §1
HL-60(TB) = assay: Growth inhibition of human HL-60(TB) cells at 10 uM after 48 hrs by coulter counter method; settings: HL-60, 48 h, read-out: GI
Procedure, shortened: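 Part of the NCI 60-cell-line single-high-dose panel. Cells were seeded at 6 × 10⁴ cells/mL with test solution in duplicate wells, alongside PBS/DMSO controls at identical dilutions. Plates were held 48 h at 37 °C in a humidified 5% CO₂ incubator. Cells were then diluted 10-fold in saline and counted by Coulter counter, with counts corrected for dilution. Results are percent growth of treated cells, reported as GI %.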

MCF7 = assay: Growth inhibition of human MCF7 cells at 10 uM after 48 hrs by coulter counter method; settings: MCF7, 48 h, read-out: GI; procedure, shortened: as §1
K562 = assay: Growth inhibition of human K562 cells at 10 uM after 48 hrs by coulter counter method; settings: K562, 48 h, read-out: GI; procedure, shortened: as §1
SF-268 = assay: Growth inhibition of human SF268 cells at 10 uM after 48 hrs by coulter counter method; settings: SF-268, 48 h, read-out: GI; procedure, shortened: as §1
[1] = Growth inhibition of human Hs 578T cells at 10 uM after 48 hrs by coulter counter method; settings: read-out: GI; procedure, shortened: as §1
HCT-116 = assay: Growth inhibition of human HCT116 cells at 10 uM after 48 hrs by coulter counter method; settings: HCT-116, 48 h, read-out: GI; procedure, shortened: as §1
SK-OV-3 = assay: Growth inhibition of human SKOV3 cells at 10 uM after 48 hrs by coulter counter method; settings: SK-OV-3, 48 h, read-out: GI; procedure, shortened: as §1
MDA-MB-468 = assay: Growth inhibition of human MDA-MB-468 cells at 10 uM after 48 hrs by coulter counter method; settings: MDA-MB-468, 48 h, read-out: GI; procedure, shortened: as §1
NCI-H226 = assay: Growth inhibition of human NCI-H226 cells at 10 uM after 48 hrs by coulter counter method; settings: NCI-H226, 48 h, read-out: GI; procedure, shortened: as §1
IGROV-1 = assay: Growth inhibition of human IGROV1 cells at 10 uM after 48 hrs by coulter counter method; settings: IGROV-1, 48 h, read-out: GI; procedure, shortened: as §1
COLO 205 = assay: Growth inhibition of human COLO205 cells at 10 uM after 48 hrs by coulter counter method; settings: COLO 205, 48 h, read-out: GI; procedure, shortened: as §1

Row | Structure (SMILES) | inhibition of growth at 10 µM (A549) [%] | inhibition of growth at 10 µM (MDA-MB-231) [%] | inhibition of growth at 10 µM (CAKI-1) [%] | inhibition of growth at 10 µM (UO-31) [%] | inhibition of growth at 10 µM (HT-29) [%] | inhibition of growth at 10 µM (SN12C) [%] | inhibition of growth at 10 µM (OVCAR-4) [%] | inhibition of growth at 10 µM (SK-MEL-2) [%] | inhibition of growth at 10 µM (M14) [%] | inhibition of growth at 10 µM (T47D) [%] | inhibition of growth at 10 µM (KM12) [%] | inhibition of growth at 10 µM (BT-549) [%] | inhibition of growth at 10 µM (OVCAR-8) [%] | inhibition of growth at 10 µM (PC-3) [%] | inhibition of growth at 10 µM (NCI-H23) [%] | inhibition of growth at 10 µM (UACC-62) [%] | inhibition of growth at 10 µM (SNB-75) [%] | inhibition of growth at 10 µM (NCI-H522) [%] | inhibition of growth at 10 µM (786-0) [%] | inhibition of growth at 10 µM (U-251) [%] | also measured
1 | O=c1c2ccccc2nc(-n2ccnc2)n1-c1ccccc1 | 30 | 30 | 30 | 30 | 30 | 30 | 30 | 30 | 30 | 30 | 30 | 30 | 30 | 30 | 30 | 30 | 30 | 30 | 30 | 30 | inhibition of growth at 10 µM (MOLT-4): 30%; inhibition of growth at 10 µM (CCRF-CEM): 30%; inhibition of growth at 10 µM (HOP-92): 76.6%; inhibition of growth at 10 µM (SF-539): 30%; inhibition of growth at 10 µM (SK-MEL-28): 30%; inhibition of growth at 10 µM (HL-60(TB)): 30%; inhibition of growth at 10 µM (MCF7): 30%; inhibition of growth at 10 µM (K562): 30%; inhibition of growth at 10 µM (SF-268): 30%; inhibition of growth at 10 µM [1]: 30%; inhibition of growth at 10 µM (HCT-116): 30%; inhibition of growth at 10 µM (SK-OV-3): 30%; inhibition of growth at 10 µM (MDA-MB-468): 30%; inhibition of growth at 10 µM (NCI-H226): 30%
2 | O=c1c2ccccc2nc(-n2ccnc2)n1-c1ccc(Cl)cc1 | 30 | 30 | 30 | 30 | 30 | 30 | 30 | 30 | 30 | 39 | 30 | 30 | 30 | 40.3 | 30 | 30 | 30 | 30 | 30 | 30 | inhibition of growth at 10 µM (MOLT-4): 47.7%; inhibition of growth at 10 µM (IGROV-1): 30%; inhibition of growth at 10 µM (HOP-92): 30%; inhibition of growth at 10 µM (SF-539): 30%; inhibition of growth at 10 µM (SK-MEL-28): 30%; inhibition of growth at 10 µM (HL-60(TB)): 30%; inhibition of growth at 10 µM (MCF7): 30%; inhibition of growth at 10 µM (K562): 37.1%; inhibition of growth at 10 µM (SF-268): 30%; inhibition of growth at 10 µM [1]: 30%; inhibition of growth at 10 µM (HCT-116): 30%; inhibition of growth at 10 µM (SK-OV-3): 30%; inhibition of growth at 10 µM (MDA-MB-468): 30%; inhibition of growth at 10 µM (NCI-H226): 30%; inhibition of growth at 10 µM (COLO 205): 30%
3 | COc1ccc(-n2c(-n3ccnc3)nc3ccccc3c2=O)cc1 | 30 | 30 | 30 | 30 | 30 | 30 | 30 | 30 | 30 | 30 | 30 | 30 | 30 | 30 | 30 | 30 | 30 | 30 | 30 | 30 | inhibition of growth at 10 µM (IGROV-1): 30%; inhibition of growth at 10 µM (CCRF-CEM): 30%; inhibition of growth at 10 µM (SF-539): 30%; inhibition of growth at 10 µM (SK-MEL-28): 30%; inhibition of growth at 10 µM (HL-60(TB)): 30%; inhibition of growth at 10 µM (MCF7): 30%; inhibition of growth at 10 µM (K562): 30.8%; inhibition of growth at 10 µM (SF-268): 30%; inhibition of growth at 10 µM [1]: 30%; inhibition of growth at 10 µM (HCT-116): 30%; inhibition of growth at 10 µM (SK-OV-3): 30%; inhibition of growth at 10 µM (MDA-MB-468): 30%; inhibition of growth at 10 µM (NCI-H226): 30%; inhibition of growth at 10 µM (COLO 205): 30%
4 | CCn1c(-n2ccnc2)nc2ccccc2c1=O | 30 | 30 | 46.3 | 30 | 30 | 30 | 30 | 30 | 30 | 30 | 30 | 30 | 30 | 30 | 30 | 30 | 30 | 30 | 30 | 30 | inhibition of growth at 10 µM (CCRF-CEM): 30%; inhibition of growth at 10 µM (HOP-92): 30%; inhibition of growth at 10 µM (SF-539): 30%; inhibition of growth at 10 µM (SK-MEL-28): 30%; inhibition of growth at 10 µM (HL-60(TB)): 30%; inhibition of growth at 10 µM (MCF7): 30%; inhibition of growth at 10 µM (K562): 37.9%; inhibition of growth at 10 µM (SF-268): 30%; inhibition of growth at 10 µM [1]: 30%; inhibition of growth at 10 µM (HCT-116): 30%; inhibition of growth at 10 µM (SK-OV-3): 30%; inhibition of growth at 10 µM (MDA-MB-468): 30%; inhibition of growth at 10 µM (NCI-H226): 30%; inhibition of growth at 10 µM (COLO 205): 30%
